How the values were obtained:
[1] = molecular target: T1, Adrenergic receptor alpha-2 (Homo sapiens, UniProt P08913+P18825+P18089); test: Displacement of [3H]-RX821002 from adrenergic alpha 2 receptor in post-mortem human brain frontal cortex membrane measured after 30 mins by liquid scintillation counting spectrometry; assay type: cell membranes
T1 sequence (P08913 whole entry): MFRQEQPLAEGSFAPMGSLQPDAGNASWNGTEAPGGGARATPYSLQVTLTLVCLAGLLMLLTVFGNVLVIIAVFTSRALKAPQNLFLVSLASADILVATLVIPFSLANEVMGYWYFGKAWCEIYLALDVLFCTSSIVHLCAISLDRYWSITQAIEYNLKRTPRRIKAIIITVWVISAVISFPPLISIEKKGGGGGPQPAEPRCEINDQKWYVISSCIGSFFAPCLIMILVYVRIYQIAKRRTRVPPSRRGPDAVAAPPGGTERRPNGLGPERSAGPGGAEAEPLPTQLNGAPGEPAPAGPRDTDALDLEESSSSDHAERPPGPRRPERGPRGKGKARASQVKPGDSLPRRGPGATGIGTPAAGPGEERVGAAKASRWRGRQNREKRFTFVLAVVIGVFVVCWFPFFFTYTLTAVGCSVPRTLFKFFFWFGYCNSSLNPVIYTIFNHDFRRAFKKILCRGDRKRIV
T1 sequence (P18825 whole entry): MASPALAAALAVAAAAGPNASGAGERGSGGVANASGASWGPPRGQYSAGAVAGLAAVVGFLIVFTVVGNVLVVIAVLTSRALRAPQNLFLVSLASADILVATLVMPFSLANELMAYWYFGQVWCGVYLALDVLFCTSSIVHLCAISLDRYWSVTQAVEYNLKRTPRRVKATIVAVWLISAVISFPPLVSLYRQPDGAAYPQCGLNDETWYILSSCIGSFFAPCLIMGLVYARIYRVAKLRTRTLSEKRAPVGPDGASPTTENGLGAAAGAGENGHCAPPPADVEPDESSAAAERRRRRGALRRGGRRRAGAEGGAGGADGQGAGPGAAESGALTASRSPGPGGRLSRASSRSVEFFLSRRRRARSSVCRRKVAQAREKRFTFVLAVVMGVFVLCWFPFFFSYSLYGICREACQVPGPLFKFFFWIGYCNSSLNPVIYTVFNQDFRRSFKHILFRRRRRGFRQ
T1 sequence (P18089 whole entry): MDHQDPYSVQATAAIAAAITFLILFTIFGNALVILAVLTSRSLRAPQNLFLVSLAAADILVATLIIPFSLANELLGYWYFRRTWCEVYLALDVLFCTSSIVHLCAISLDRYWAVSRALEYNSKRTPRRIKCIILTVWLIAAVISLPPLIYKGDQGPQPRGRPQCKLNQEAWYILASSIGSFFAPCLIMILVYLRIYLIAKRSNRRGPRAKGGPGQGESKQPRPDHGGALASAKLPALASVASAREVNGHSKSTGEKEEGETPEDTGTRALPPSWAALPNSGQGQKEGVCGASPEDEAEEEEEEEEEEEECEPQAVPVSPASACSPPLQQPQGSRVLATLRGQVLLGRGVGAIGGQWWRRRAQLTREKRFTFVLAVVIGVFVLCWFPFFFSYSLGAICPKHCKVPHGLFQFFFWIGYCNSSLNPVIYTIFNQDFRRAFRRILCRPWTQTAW

Homo sapiens [2] = species: Homo sapiens; test: Selectivity index, ratio of pKi for displacement of [3H]2-BFI from imidazoline I2 receptor in post-mortem human brain frontal cortex membrane to pKi for displacement of [3H]-RX821002 from adrenergic alpha 2 receptor in post-mortem human brain frontal cortex membrane; assay type: cell membranes
[3] = Permeability of compound by PAMPA-BBB assay; assay type: ADME
LN-229 = test: Cytotoxicity against human LN-229 cells at 100 uM by real time IncuCyte proliferation assay; assay type: cell-based; conditions: ln-229, 100 µM
Summary of the method: (§1)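 Adherent lines (LN-229, Capan-1, HCT-116, NCI-H460) seeded at 500–1500 cells/well and treated after overnight attachment. Suspension lines (HL-60, K-562, Z-138, DND-41) seeded at 2500–5500 cells/well directly with compound. Highest concentration 100 μM; proliferation tracked by real-time IncuCyte imaging over 72 h at 37 °C.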

CAPAN-1 = test: Cytotoxicity against human CAPAN-1 cells at 100 uM by real time IncuCyte proliferation assay; assay type: cell-based; conditions: capan-1, 100 µM; summary of the method: as §1
HCT-116 = test: Cytotoxicity against human HCT-116 cells at 100 uM by real time IncuCyte proliferation assay; assay type: cell-based; conditions: hct-116, 100 µM; summary of the method: as §1
NCI-H460 = test: Cytotoxicity against human NCI-H460 cells at 100 uM by real time IncuCyte proliferation assay; assay type: cell-based; conditions: nci-h460, 100 µM; summary of the method: as §1
[4] = Cytotoxicity against human DND41 cells at 100 uM by real time IncuCyte proliferation assay; assay type: cell-based; conditions: dnd41, 100 µM; summary of the method: as §1
HL-60 = test: Cytotoxicity against human HL-60 cells at 100 uM by real time IncuCyte proliferation assay; assay type: cell-based; conditions: hl-60, 100 µM; summary of the method: as §1
K562 = test: Cytotoxicity against human K562 cells at 100 uM by real time IncuCyte proliferation assay; assay type: cell-based; conditions: k562, 100 µM; summary of the method: as §1
Z-138 = test: Cytotoxicity against human Z138 cells at 100 uM by real time IncuCyte proliferation assay; assay type: cell-based; conditions: z-138, 100 µM; summary of the method: as §1
[5] = Displacement of [3H]2-BFI from imidazoline I2 receptor in post-mortem human brain frontal cortex membrane one site model measured after 45 mins by liquid scintillation counting spectrometry
[6] = Displacement of [3H]2-BFI from imidazoline I2 receptor low affinity site in post-mortem human brain frontal cortex membrane two site model measured after 45 mins by liquid scintillation counting spectrometry
[7] = Displacement of [3H]2-BFI from imidazoline I2 receptor high affinity site in post-mortem human brain frontal cortex membrane two site model measured after 45 mins by liquid scintillation counting spectrometry
Homo sapiens [8] = species: Homo sapiens; test: Displacement of [3H]2-BFI from imidazoline I2 receptor in post-mortem human brain frontal cortex membrane assessed as occupancy at high affinity site measured after 45 mins by liquid scintillation counting spectrometry

SMILES: Cl.Oc1ccc2oc(-c3ncc[nH]3)cc2c1
- pKi [1]: 3.84
- Selectivity Index (Homo sapiens [2]): 11
- Papp [3]: 0.32 ×10⁻⁶ cm/s
- Activity (LN-229): Non-Toxic
- Activity (CAPAN-1): Non-Toxic
- Activity (HCT-116): Non-Toxic
- Activity (NCI-H460): Non-Toxic
- Activity [4]: Non-Toxic
- Activity (HL-60): Non-Toxic
- Activity (K562): Non-Toxic
- Activity (Z-138): Non-Toxic
- pKi [5]: 4.87
- pKi [6]: 4.6
- pKi [7]: 9.57
- Activity (Homo sapiens [8]): 29%

SMILES: c1ccc2oc(C3=NCCN3)cc2c1
- pKi [1]: 4.58
- Selectivity Index (Homo sapiens [2]): 5370
- Papp [3]: 6.1 ×10⁻⁶ cm/s
- Activity (LN-229): Non-Toxic
- Activity (CAPAN-1): Non-Toxic
- Activity (HCT-116): Non-Toxic
- Activity (NCI-H460): Non-Toxic
- Activity [4]: Non-Toxic
- Activity (HL-60): Non-Toxic
- Activity (K562): Non-Toxic
- Activity (Z-138): Non-Toxic
- pKi [5]: 8.31
- pKi [6]: 7.15
- pKi [7]: 9.08
- Activity (Homo sapiens [8]): 58%

SMILES: Brc1ccc2oc(-c3ncc[nH]3)cc2c1.Cl
- pKi [1]: 4.92
- Selectivity Index (Homo sapiens [2]): 23
- Papp [3]: 20.3 ×10⁻⁶ cm/s
- Activity (LN-229): Non-Toxic
- Activity (CAPAN-1): Non-Toxic
- Activity (HCT-116): Non-Toxic
- Activity (NCI-H460): Non-Toxic
- Activity [4]: Non-Toxic
- Activity (HL-60): Non-Toxic
- Activity (K562): Non-Toxic
- Activity (Z-138): Non-Toxic
- pKi [5]: 6.28
- pKi [6]: 5.85
- pKi [7]: 8.63
- Activity (Homo sapiens [8]): 20%

SMILES: COc1ccc2cc(-c3ncc[nH]3)oc2c1.Cl
- pKi [1]: 3.01
- Selectivity Index (Homo sapiens [2]): 741
- Papp [3]: 7.6 ×10⁻⁶ cm/s
- Activity (LN-229): Non-Toxic
- Activity (CAPAN-1): Non-Toxic
- Activity (HCT-116): Non-Toxic
- Activity (NCI-H460): Non-Toxic
- Activity [4]: Non-Toxic
- Activity (HL-60): Non-Toxic
- Activity (K562): Non-Toxic
- Activity (Z-138): Non-Toxic
- pKi [5]: 5.88
- pKi [6]: 4.58
- pKi [7]: 6.77
- Activity (Homo sapiens [8]): 46%

SMILES: COc1ccc2oc(-c3ncc[nH]3)cc2c1.Cl
- pKi [1]: 3.94
- Selectivity Index (Homo sapiens [2]): 295
- Papp [3]: 8.3 ×10⁻⁶ cm/s
- Activity (LN-229): Non-Toxic
- Activity (CAPAN-1): Non-Toxic
- Activity (HCT-116): Non-Toxic
- Activity (NCI-H460): Non-Toxic
- Activity [4]: Non-Toxic
- Activity (HL-60): Non-Toxic
- Activity (K562): Non-Toxic
- Activity (Z-138): Non-Toxic
- pKi [5]: 6.41

SMILES: CCn1ccnc1-c1cc2ccccc2o1.Cl
- pKi [1]: 3.77
- Selectivity Index (Homo sapiens [2]): 19
- Papp [3]: 19.2 ×10⁻⁶ cm/s
- Activity (LN-229): Non-Toxic
- Activity (CAPAN-1): Non-Toxic
- Activity (HCT-116): Non-Toxic
- Activity (NCI-H460): Non-Toxic
- Activity [4]: Non-Toxic
- Activity (HL-60): Non-Toxic
- Activity (K562): Non-Toxic
- Activity (Z-138): Non-Toxic
- pKi [5]: 5.05
- pKi [6]: 4.72
- pKi [7]: 7.09
- Activity (Homo sapiens [8]): 22%

Source: ChEMBL document CHEMBL4825692, “Benzofuranyl-2-imidazoles as imidazoline I2 receptor ligands for Alzheimer's disease” (Eur J Med Chem, 2021)
